Test results as given in ChEMBL document CHEMBL3808334, “Synthesis and in vitro evaluation of novel triazine analogues as anticancer agents and their interaction studies with bovine serum albumin” (Eur J Med Chem, 2016).

Columns and labels:
Assay type in all cases: functional
[1] = tested on: NCI-H23; assay: Growth inhibition of human NCI-H23 cells assessed as cell growth at 10 uM incubated for 48 hrs by sulforhodamine B assay; settings: NCI-H23, 48 h, read-out: Activity
[2] = tested on: SN12C; assay: Growth inhibition of human SN12C cells assessed as cell growth at 10^-8 M incubated for 48 hrs by sulforhodamine B assay; settings: read-out: Activity
[3] = tested on: K562; assay: Growth inhibition of human K562 cells assessed as cell growth at 10^-6 M incubated for 48 hrs by sulforhodamine B assay; settings: K562, 48 h, read-out: Activity
[4] = tested on: NCI-H460; assay: Growth inhibition of human NCI-H460 cells assessed as cell growth at 10^-6 M incubated for 48 hrs by sulforhodamine B assay; settings: NCI-H460, 48 h, read-out: Activity
[5] = Growth inhibition of human TK10 cells assessed as cell growth at 10^-5 M incubated for 48 hrs by sulforhodamine B assay; settings: TK-10, 48 h, read-out: Activity
[6] = tested on: Malme-3M; assay: Growth inhibition of human MALME-3M cells assessed as cell growth at 10^-4 M incubated for 48 hrs by sulforhodamine B assay; settings: read-out: Activity
[7] = Growth inhibition of human OVCAR5 cells assessed as cell growth at 10 uM incubated for 48 hrs by sulforhodamine B assay; settings: OVCAR-5, 48 h, read-out: Activity
[8] = Growth inhibition of human SNB75 cells assessed as cell growth at 10^-6 M incubated for 48 hrs by sulforhodamine B assay; settings: SNB-75, 48 h, read-out: Activity
[9] = Growth inhibition of human HOP62 cells assessed as cell growth at 10 uM incubated for 48 hrs by sulforhodamine B assay; settings: HOP-62, 48 h, read-out: Activity
[10] = tested on: MDA-MB-468; assay: Growth inhibition of human MDA-MB-468 cells assessed as cell growth at 10^-6 M incubated for 48 hrs by sulforhodamine B assay; settings: MDA-MB-468, 48 h, read-out: Activity
[11] = tested on: A549; assay: Growth inhibition of human A549/ATCC cells assessed as cell growth at 10^-8 M incubated for 48 hrs by sulforhodamine B assay; settings: A549, 48 h, read-out: Activity
In short: (§1)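 Five-dose assay: five concentrations from 10-fold or ½-log serial dilutions. Cells are plated at 5,000–40,000 per well according to doubling time, grown 24 h, then exposed 48 h at 37 °C, 5% CO₂. Fixed with cold 50% TCA (final addition) for 60 min at 4 °C and stained with 0.4% SRB in 1% acetic acid. Bound dye is solubilized in 10 mM Tris base and read at 515 nm. GI₅₀ is where [(Ti−Tz)/(C−Tz)]×100 = 50, with a time-zero plate as Tz.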

[12] = tested on: NCI-H460; assay: Growth inhibition of human NCI-H460 cells assessed as cell growth at 10^-7 M incubated for 48 hrs by sulforhodamine B assay; settings: NCI-H460, 48 h, read-out: Activity
[13] = tested on: NCI-H23; assay: Growth inhibition of human NCI-H23 cells assessed as cell growth at 10^-8 M incubated for 48 hrs by sulforhodamine B assay; settings: NCI-H23, 48 h, read-out: Activity
[14] = tested on: 786-0; assay: Growth inhibition of human 786-0 cells assessed as cell growth at 10^-4 M incubated for 48 hrs by sulforhodamine B assay; settings: 786-0, 48 h, read-out: Activity; in short: as §1
[15] = tested on: MDA-MB-435; assay: Growth inhibition of human MDA-MB-435 cells assessed as cell growth at 10^-8 M incubated for 48 hrs by sulforhodamine B assay; settings: MDA-MB-435, 48 h, read-out: Activity
[16] = tested on: EKVX; assay: Growth inhibition of human EKVX cells assessed as cell growth at 10^-6 M incubated for 48 hrs by sulforhodamine B assay; settings: read-out: Activity
In short: (§2)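 Cells seeded at 5,000–40,000/well according to doubling time and preincubated 24 h at 37 °C, 5% CO2. Time-zero plates were TCA-fixed. DMSO concentrate was diluted in medium with 50 µg/ml gentamicin to give five concentrations (10-fold or ½ log steps), then exposed 48 h. Cells were TCA-fixed, stained with 0.4% SRB and read at 515 nm. Percent growth was taken against time-zero and control; GI50, TGI and LC50 derived.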

[17] = tested on: CCRF-CEM; assay: Growth inhibition of human CCRF-CEM cells assessed as cell growth at 10^-7 M incubated for 48 hrs by sulforhodamine B assay; settings: read-out: Activity
In short: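 Leukemia line in the five-dose format: five concentrations from 10-fold or ½-log serial dilutions. Plated at 5,000–40,000 cells per well, preincubated 24 h, then compound added for 48 h at 37 °C, 5% CO₂. Sulforhodamine B absorbance read at 515 nm. Growth is computed against time-zero (Tz) and control (C) readings; GI₅₀ is where [(Ti−Tz)/(C−Tz)]×100 = 50.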

[18] = tested on: NCI/ADR-RES; assay: Growth inhibition of human NCI/ADR-RES cells incubated for 48 hrs by sulforhodamine B assay
In short: (§3)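 Cells were plated at 5,000–40,000 per well according to doubling time and preincubated 24 h at 37 °C in 5% CO2; time-zero plates were then TCA-fixed. Five concentrations (10-fold or ½-log dilutions, DMSO stock) were incubated 48 h. Cells were TCA-fixed, stained with 0.4% SRB and read at 515 nm. GI50 was taken where [(Ti−Tz)/(C−Tz)]×100 = 50.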

[19] = tested on: NCI/ADR-RES; assay: Growth inhibition of human NCI/ADR-RES cells assessed as cell growth at 10^-5 M incubated for 48 hrs by sulforhodamine B assay; settings: read-out: Activity
[20] = tested on: KM12; assay: Growth inhibition of human KM12 cells incubated for 48 hrs by sulforhodamine B assay; settings: KM12, 48 h; in short: as §3
[21] = Growth inhibition of human HCT15 cells assessed as cell growth at 10^-5 M incubated for 48 hrs by sulforhodamine B assay; settings: HCT-15, 48 h, read-out: Activity; in short: as §2
[22] = Growth inhibition of human OVCAR3 cells incubated for 48 hrs by sulforhodamine B assay; settings: OVCAR-3, 48 h; in short: as §3
[23] = Growth inhibition of human colon cancer cells incubated for 48 hrs by sulforhodamine B assay; settings: Cancer cell lines; for CC50: read-out: LC50 (the source's name)
[24] = tested on: T47D; assay: Growth inhibition of human T47D cells incubated for 48 hrs by sulforhodamine B assay; in short: as §3
[25] = tested on: NCI-H322M; assay: Growth inhibition of human NCI-H322M cells assessed as cell growth at 10^-7 M incubated for 48 hrs by sulforhodamine B assay; settings: read-out: Activity
[26] = tested on: Malme-3M; assay: Growth inhibition of human MALME-3M cells assessed as cell growth at 10 uM incubated for 48 hrs by sulforhodamine B assay; settings: read-out: Activity
[27] = read-out: LC50 (the source's name)
[28] = read-out: pLC50 (the source's name) (converted)

## Fc1ccc(-c2nc(Nc3ccc(-c4nc5ccccc5[nH]4)cc3)nc(N3CCOCC3)n2)cc1
[1]
  growth at 10 µM: 11.3%
[2]
  growth at 0.01 µM: 95%
[3]
  growth at 1 µM: 101%
[4]
  growth at 1 µM: 97%
[5]
  growth at 10 µM: -7%
[6]
  growth at 100 µM: -58%
[7]
  growth at 10 µM: 66.3%
[8]
  growth at 1 µM: 67%
[9]
  growth at 10 µM: -27.3%
[10]
  growth at 1 µM: 106%
[11]
  growth at 0.01 µM: 95%
[12]
  growth at 0.1 µM: 103%
[13]
  growth at 0.01 µM: 94%
[14]
  growth at 100 µM: -68%
[15]
  growth at 0.01 µM: 99%
[16]
  growth at 1 µM: 83%
[17]
  growth at 0.1 µM: 104%
[18]; read-out: GI50
  GI50: 3.18 µM
[18]; [27]
  CC50: > 100 µM
[18]; read-out: TGI
  TGI: 26.7 µM
[18]; read-out: pGI50 (converted)
  GI50: 3.16 µM
[18]; [28]
  CC50: > 100 µM
[18]; read-out: pTGI (converted)
  TGI: 26.9 µM
[19]
  growth at 10 µM: 10%
[20]; read-out: GI50
  GI50: 2.06 µM
[20]; [27]
  CC50: > 100 µM
[20]; read-out: TGI
  TGI: 5.69 µM
[20]; read-out: pGI50 (converted)
  GI50: 2.04 µM
[20]; [28]
  CC50: > 100 µM
[20]; read-out: pTGI (converted)
  TGI: 5.62 µM
[21]
  growth at 10 µM: -35%
[22]; read-out: GI50
  GI50: 1.82 µM
[22]; read-out: TGI
  TGI: 3.91 µM
[22]; read-out: pGI50 (converted)
  GI50: 1.82 µM
[22]; read-out: pTGI (converted)
  TGI: 3.89 µM
[23]
  GI50: 2.15 µM
  TGI: 4.73 µM
  CC50: 7.9 µM
[24]; read-out: GI50
  GI50: 1.88 µM
[24]; read-out: TGI
  TGI: 4.32 µM
[24]; read-out: pGI50 (converted)
  GI50: 1.86 µM
[24]; read-out: pTGI (converted)
  TGI: 4.37 µM
[25]
  growth at 0.1 µM: 102%
[26]
  growth at 10 µM: -65.7%

## c1ccc2[nH]c(-c3ccc(Nc4nc(N5CCCCC5)nc(N5CCOCC5)n4)cc3)nc2c1
[1]
  growth at 10 µM: 19.7%
[2]
  growth at 0.01 µM: 95%
[3]
  growth at 1 µM: 109%
[4]
  growth at 1 µM: 98%
[5]
  growth at 10 µM: -4%
[6]
  growth at 100 µM: -80%
[7]
  growth at 10 µM: 73.9%
[8]
  growth at 1 µM: 69%
[9]
  growth at 10 µM: -45.2%
[10]
  growth at 1 µM: 106%
[11]
  growth at 0.01 µM: 94%
[12]
  growth at 0.1 µM: 98%
[13]
  growth at 0.01 µM: 98%
[14]
  growth at 100 µM: -87%
[15]
  growth at 0.01 µM: 96%
[16]
  growth at 1 µM: 84%
[17]
  growth at 0.1 µM: 96%
[18]; read-out: GI50
  GI50: 4.69 µM
[18]; [27]
  CC50: > 100 µM
[18]; read-out: TGI
  TGI: 55.2 µM
[18]; read-out: pGI50 (converted)
  GI50: 4.68 µM
[18]; [28]
  CC50: > 100 µM
[18]; read-out: pTGI (converted)
  TGI: 55 µM
[19]
  growth at 10 µM: 28%
[20]; read-out: GI50
  GI50: 2.85 µM
[20]; [27]
  CC50: > 100 µM
[20]; read-out: TGI
  TGI: 9.54 µM
[20]; read-out: pGI50 (converted)
  GI50: 2.82 µM
[20]; [28]
  CC50: > 100 µM
[20]; read-out: pTGI (converted)
  TGI: 9.55 µM
[21]
  growth at 10 µM: -49%
[22]; read-out: GI50
  GI50: 2.4 µM
[22]; [27]
  CC50: > 100 µM
[22]; read-out: TGI
  TGI: 6.19 µM
[22]; read-out: pGI50 (converted)
  GI50: 2.4 µM
[22]; [28]
  CC50: > 100 µM
[22]; read-out: pTGI (converted)
  TGI: 6.17 µM
[23]
  GI50: 2.43 µM
  TGI: 5.52 µM
  CC50: 30.2 µM
[24]; read-out: GI50
  GI50: 1.96 µM
[24]; [27]
  CC50: > 100 µM
[24]; read-out: TGI
  TGI: 4.58 µM
[24]; read-out: pGI50 (converted)
  GI50: 1.95 µM
[24]; [28]
  CC50: > 100 µM
[24]; read-out: pTGI (converted)
  TGI: 4.57 µM
[25]
  growth at 0.1 µM: 97%
[26]
  growth at 10 µM: -50.2%
